Reference: article PMC9673116 (Poultry Science, 2022)
Read-outs that look alike come from different tables or passages of the source. Blank lines part the entries; values can stand above or below the compound they belong to.

Experiments:
[1] = Pharmacokinetic study of orally administered florfenicol in chicken; format: in vivo; settings: female, HY-Line Brown, plasma, po, 20 mg/kg
chicken BCRP = settings: ref Zhang et al., 2018; cited from earlier work
[2] = Arbor Acres broilers, ref Liu et al., 2018; cited from earlier work
BCRP = assay: Mitoxantrone accumulation assay; format: cell-based, chicken
Summary of the method: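 Hepatocytes isolated from livers of 14-day-old Arbor Acres broiler embryos, grown in M199 with transferrin, penicillin and streptomycin (37°C, 5% CO2). Exposed 24 h to CXR agonist alone or with BCRP inhibitor; untreated cells served as negative control. All wells then loaded with mitoxantrone 1 h, trypsinized, washed 3× PBS. Intracellular fluorescence read by flow cytometry at 633 nm excitation. At least 3 independent experiments, mean ± SD.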

[3] = ref Anadon et al., 2008; cited from earlier work
BCRP protein [4] = assay: Western blot analysis of BCRP protein expression in chicken primary hepatocytes; format: cell-based
Summary of the method: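 Primary hepatocytes exposed 24 h to a range of CXR agonist concentrations, or siRNA-knocked-down first (CXR-targeting vs scrambled) and then agonist-treated 24 h. Lysed in RIPA, protein by BCA, separated on 5–12% SDS-PAGE, transferred to PVDF. Blocked with 5% milk 1 h. Probed overnight at 4°C with anti-BCRP 1:500 and anti-β-tubulin 1:5,000, then secondary 1:4,000 1 h at 37°C. ECL detection; densitometry normalized to β-tubulin.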

ABCG2 mRNA [5] = assay: RT-PCR analysis of ABCG2 mRNA in chicken primary hepatocytes; format: cell-based; settings: hepatocytes transfected with siCXR, 500 µM metyrapone 24 h
Summary of the method: (§1)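 Primary broiler-embryo hepatocytes grown to 70% confluency in 6-well plates. Transfected 24 h with CXR-targeting or scrambled control siRNA, then exposed to CXR agonist 24 h. Total RNA extracted with TRIzol and reverse-transcribed. Target mRNA quantified by SYBR Green real-time PCR against β-actin, 2^−ΔΔCt method. Three independent experiments, mean ± SD.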

BCRP protein [6] = format: in vivo; settings: metyrapone single oral 150 mg per chicken, 24 h
Summary of the method: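 Third-week-old chickens (6 per group), untreated or given a single oral CXR agonist dose of 150 mg per chicken, killed by CO2 24 h later. Tissues snap-frozen. Protein extracted with RIPA and quantified by BCA. Separated by 5–12% SDS-PAGE, blotted to PVDF. Probed with anti-BCRP 1:500 and anti-β-tubulin 1:5,000 overnight at 4°C. ECL detection; densitometry normalized to β-tubulin.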

CYP2H1 mRNA [7] = assay: RT-PCR analysis of CYP2H1 mRNA in chicken primary hepatocytes; format: cell-based; settings: 500 µM metyrapone 24 h
Summary of the method: as §1

ABCG2 mRNA [8] = assay: RT-PCR analysis of ABCG2 mRNA in tissues of chickens treated with metyrapone; format: in vivo; settings: metyrapone single oral 150 mg per chicken, 24 h
Summary of the method: (§2)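 Twelve third-week-old chickens of similar weight in two groups of 6: untreated, or a single oral CXR agonist dose of 150 mg per chicken. Killed by CO2 asphyxiation 24 h later. Tissues snap-frozen and stored −70°C. RNA extracted with TRIzol and reverse-transcribed. mRNA quantified by SYBR Green real-time PCR with β-actin reference, 2^−ΔΔCt. Mean ± SD.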

CYP2H1 mRNA [9] = assay: RT-PCR analysis of CYP2H1 mRNA in tissues of chickens treated with metyrapone; format: in vivo; settings: metyrapone single oral 150 mg per chicken, 24 h
Summary of the method: as §2

Vd/F [1]: 0.24 ± 0.05 L/kg
half-life [1]: 2.13 ± 0.45 h
SMILES: CS(=O)(=O)c1ccc([C@@H](O)[C@@H](CF)NC(=O)C(Cl)Cl)cc1 [Florfenicol, florfenicol]
Transport by chicken BCRP (chicken BCRP): actively transported
Absorption upon coadministration of gefitinib (a BCRP inhibitor) [2]: more extensively absorbed

SMILES: COc1ccc2c3c([nH]c2c1)[C@H](CC(C)C)N1C(=O)[C@H](CCC(=O)OC(C)(C)C)NC(=O)[C@@H]1C3 [Ko143]
Effect on metyrapone-induced mitoxantrone efflux activity (BCRP; cotreatment of Ko143 with 500 µM metyrapone): reversed

SMILES: CC1(C)S[C@@H]2[C@H](NC(=O)[C@H](N)c3ccccc3)C(=O)N2[C@H]1C(=O)O [ampicillin]
Transport by chicken BCRP (chicken BCRP): actively transported

SMILES: CCN1CCN(c2cc3c(cc2F)c(=O)c(C(=O)O)cn3C2CC2)CC1 [enrofloxacin]
Transport by chicken BCRP (chicken BCRP): actively transported

SMILES: CS(=O)(=O)c1ccc([C@@H](O)[C@H](N)CF)cc1 [florfenicol amine]
Eliminated by renal excretion as metabolite florfenicol amine [3]: 25%

Induction of CYP2H1 mRNA upon metyrapone treatment, CXR expression vector (CYP2H1 mRNA [7]; hepatocytes transfected with CXR expression vector): 5.1 fold
Induction of CYP2H1 mRNA by metyrapone after knockdown of CXR (CYP2H1 mRNA [7]; hepatocytes transfected with siCXR): 0.5 fold
CYP2H1 mRNA expression increase (CYP2H1 mRNA [9]; duodenum): 5.6 fold
Effect on expression of CYP2H1 (CYP2H1 mRNA [9]; ileum): did not influence
CYP2H1 mRNA expression increase (CYP2H1 mRNA [9]; jejunum): 1.7 fold
CYP2H1 mRNA expression increase (CYP2H1 mRNA [9]; kidney): 8 fold
CYP2H1 mRNA expression increase (CYP2H1 mRNA [9]; liver): 3.6 fold
SMILES: CC(C)(C(=O)c1cccnc1)c1cccnc1 [metyrapone, Metyrapone]
Induction of ABCG2 at the protein level by metyrapone after knockdown of CXR (BCRP protein [4]; hepatocytes transfected with siCXR, 500 µM metyrapone 24 h): 0.7 fold
BCRP protein expression, fold vs negative control cells (BCRP protein [4]; increasing concentrations of metyrapone, 24 h, chicken primary hepatocytes): up to 2.8 fold
Induction of ABCG2 at the mRNA level by metyrapone after knockdown of CXR (ABCG2 mRNA [5]): 0.7 fold
BCRP protein expression increase (BCRP protein [6]; duodenum): 1.4 fold
BCRP protein expression increase (BCRP protein [6]; jejunum): 1.3 fold
BCRP protein expression increase (BCRP protein [6]; kidney): 1.6 fold
BCRP protein expression increase (BCRP protein [6]; liver): 1.6 fold
Intracellular mitoxantrone fluorescence lower than in untreated cells (BCRP; 500 µM metyrapone pretreatment 24 h, 5 µM mitoxantrone 1 h, P < 0.01): 33%
ABCG2 mRNA expression increase (ABCG2 mRNA [8]; duodenum): 1.8 fold
Effect on expression of ABCG2 (ABCG2 mRNA [8]; ileum): did not influence
ABCG2 mRNA expression increase (ABCG2 mRNA [8]; jejunum): 1.6 fold
ABCG2 mRNA expression increase (ABCG2 mRNA [8]; kidney): 2.2 fold
ABCG2 mRNA expression increase (ABCG2 mRNA [8]; liver): 2.1 fold

SMILES: CC[C@H]1OC(=O)C[C@@H](O)[C@H](C)[C@@H](O[C@@H]2O[C@H](C)[C@@H](O)[C@H](N(C)C)[C@H]2O)[C@@H](CCN2C[C@H](C)C[C@H](C)C2)C[C@@H](C)C(=O)/C=C/C(C)=C/[C@@H]1CO[C@@H]1O[C@H](C)[C@@H](O)[C@@H](OC)[C@H]1OC [tilmicosin]
Transport by chicken BCRP (chicken BCRP): actively transported
